Experimental data reported in PubChem BioAssay.
Active and inactive are the calls of the source.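 The calls were made as follows, unless noted: active = viability at or under a set limit in both replicates, limit being median viability minus 3 SD (cut at about 48% in these data, passing the limit was not always enough); inconclusive = at or under the limit in just one replicate; inactive = at or above the limit in both replicates.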

How the values were obtained:
[1] = reducers of endogenous Her2 protein level, primary screen, SKBR3 breast tumor cells, AlphaScreen, ATP viability (AID 461;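 active = Her2 level under about 52% in both replicate screens, with viability over 70% of control, limit read from the data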;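 as to Her2 level: lower value means less Her2 protein in the cells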;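 as to viability: percent of carrier control wells set as 100% viability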); conditions: 18-24 h, measured here: SKBR3 viability, ATP luminescence, at 10 µM
[2] = target: Receptor tyrosine-protein kinase erbB-2 (Homo sapiens) (UniProt P04626); test: as above; conditions: 18-24 h, at 10 µM, stronger effect = lower value
Receptor tyrosine-protein kinase erbB-2 (Homo sapiens), sequence (P04626 whole entry, looked up): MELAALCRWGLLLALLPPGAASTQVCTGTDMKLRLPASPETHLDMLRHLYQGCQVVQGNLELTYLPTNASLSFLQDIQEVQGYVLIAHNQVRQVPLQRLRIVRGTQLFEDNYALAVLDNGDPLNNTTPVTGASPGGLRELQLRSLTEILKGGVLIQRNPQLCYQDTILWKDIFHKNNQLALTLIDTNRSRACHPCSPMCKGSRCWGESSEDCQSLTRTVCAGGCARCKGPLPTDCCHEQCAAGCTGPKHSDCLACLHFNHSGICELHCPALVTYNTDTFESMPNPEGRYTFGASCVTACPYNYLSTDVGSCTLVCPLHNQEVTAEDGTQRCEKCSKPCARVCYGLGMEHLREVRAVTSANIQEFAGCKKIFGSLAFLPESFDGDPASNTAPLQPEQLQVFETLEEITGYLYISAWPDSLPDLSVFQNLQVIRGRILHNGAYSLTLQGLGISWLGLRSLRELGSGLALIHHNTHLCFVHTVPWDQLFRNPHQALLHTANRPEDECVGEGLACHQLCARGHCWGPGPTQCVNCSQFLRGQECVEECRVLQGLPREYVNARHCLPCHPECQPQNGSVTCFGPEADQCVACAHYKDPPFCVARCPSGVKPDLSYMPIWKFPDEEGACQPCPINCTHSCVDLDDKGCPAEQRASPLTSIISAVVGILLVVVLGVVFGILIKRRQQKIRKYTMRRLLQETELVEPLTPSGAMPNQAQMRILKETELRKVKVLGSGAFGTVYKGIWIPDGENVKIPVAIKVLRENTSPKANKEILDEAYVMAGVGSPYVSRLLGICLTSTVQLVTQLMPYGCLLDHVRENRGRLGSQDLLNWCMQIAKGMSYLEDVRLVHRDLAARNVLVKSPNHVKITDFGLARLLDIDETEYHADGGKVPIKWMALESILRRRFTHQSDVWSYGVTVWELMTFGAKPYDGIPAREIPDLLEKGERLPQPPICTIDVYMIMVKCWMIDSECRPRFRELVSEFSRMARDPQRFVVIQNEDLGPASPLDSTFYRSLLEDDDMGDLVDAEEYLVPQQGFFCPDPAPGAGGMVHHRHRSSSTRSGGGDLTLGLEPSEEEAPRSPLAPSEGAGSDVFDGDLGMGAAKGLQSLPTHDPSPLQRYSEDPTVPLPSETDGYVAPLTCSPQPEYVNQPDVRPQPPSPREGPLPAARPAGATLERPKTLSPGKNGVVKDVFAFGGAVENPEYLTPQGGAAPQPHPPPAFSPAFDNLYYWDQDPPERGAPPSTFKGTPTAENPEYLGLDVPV

[3] = SK-BR-3 cell growth inhibitors, pilot screen, 24 h, human (AID 572;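 active = viability at or below 10% of carrier control in both of two separate runs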;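 also: compound exposure lasted between 18 and 24 h rather than exactly 24 h; 100% = carrier-treated control wells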); conditions: SK-BR-3 viability, CellTiter-Glo luminescence, at 10 µM, stronger effect = lower value
[4] = HUVEC growth inhibition – cell-based, human, primary screen (AID 575;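 active = viability at or below 30% in both replicate assays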;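 also: 100% = median of untreated cell wells with 0.1% DMSO on each plate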); conditions: HUVEC proliferation, CellTiter-Glo luminescence, 72 h; at 10 µM; stronger effect = lower value
Method in brief: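 Test system: primary human umbilical vein endothelial cells; medium: endothelial basal medium with 2% FBS plus growth supplements; dosing: 10 µM compound only; times: 72 h treatment at 37 °C; signal: CTG luminescence; read-out: % viability relative to median vehicle-well signal on each plate; control set: vehicle and MePR control wells; plate: 384-well, collagen-coated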

[5] = growth inhibitors of H69AR lung tumor, primary screen, human, duplicate replicates (AID 580); conditions: H69AR lung tumor cells viability, ATP luminescence, 72 h; at 10 µM; stronger effect = lower value;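 also: 100% = mean luminescence of untreated wells and 0% = no signal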
[6] = reversal of MRP1-mediated doxorubicin resistance, pilot screen, H69AR cells, doxorubicin co-treatment (AID 601;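 active = viability loss from added drug above about 55%, and viability with drug at most 40%, in both replicates, limit read from the data, passing the limit was not always enough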); conditions: CellTiter-Glo, 72 h, at 10 µM; for differential viability (reversal): stronger effect = higher value
[7] = 384-well plate pilot, post-Golgi transport modulator project, inhibition of yeast transport mutant growth (AID 636; in the data active = inhibition above about 31%); conditions: absorbance 615 nm, about 18 h, stronger effect = higher value
[8] = growth suppression of yeast trafficking mutant, preliminary HTS, modulators of trafficking downstream of Golgi apparatus project, 1536-format plate, OD 615 nm (AID 637; in the data active = inhibition above about 30%); conditions: yeast transport mutant growth, absorbance 615 nm, 18 h; stronger effect = higher value
[9] = H69AR cells + 2 uM doxorubicin, measured here: viability with 2 uM doxorubicin, stronger effect = lower value
[10] = H69AR cells, compound alone cytotoxicity

| SMILES | viability [1] [%] | Her2 level [2] | viability [3] | viability [4] | viability [5] | differential viability (reversal) ([6]; H69AR cells + 2 uM doxorubicin) | viability [6, 9] [%] | viability [6, 10] [%] | inhibition [7] | inhibition [8] |
| --- | --- | --- | --- | --- | --- | --- | --- | --- | --- | --- |
| O=C(CN(Cc1ccco1)C(=O)c1cc(=O)[nH]c2ccccc12)Nc1ccccc1Br | 97 | 79.5% (inactive) | 97% (inactive) | 98.2% (inactive) | 83.1% (inactive) | 9.09% (inactive) | 74 | 83.1 | -4.4% (inactive) | -0.33% (inactive) |
| Cc1cc(Cn2ccnc2)c(C)cc1Cn1ccnc1 | 82 | 91.5% (inactive) | 82% (inactive) | 107% (inactive) | 101% (inactive) | 6.74% (inactive) | 94.1 | 101 | -3.6% (inactive) | -0.32% (inactive) |
| COCCn1c(C)c(C(=O)O)sc1=S | 99 | 118% (inactive) | 99% (inactive) | 108% (inactive) | 104% (inactive) | 12.4% (inactive) | 91.3 | 104 | 0.79% (inactive) | -6.5% (inactive) |
| COCCOC(=O)c1cc(C(=O)c2cc(F)ccc2O)coc1=N | 83.5 | 82.5% (inactive) | 83.5% (inactive) | 92% (inactive) | 91.1% (inactive) | -3.97% (inactive) | 95.1 | 91.1 | -1.56% (inactive) | -5.08% (inactive) |
| COc1ccc2ccccc2c1CN1CCCC(CO)C1 (stereo not given) | 92.5 | 85.5% (inactive) | 92.5% (inactive) | 92.9% (inactive) | 82% (inactive) | 1.51% (inactive) | 80.5 | 82 | -1.82% (inactive) | 0.82% (inactive) |
| Cc1cc(C(=O)Nc2sc3c(c2C#N)CCCCC3)cs1 | 91.5 | 92.5% (inactive) | 91.5% (inactive) | 76.6% (inactive) | 77.1% (inactive) | -4.53% (inactive) | 81.7 | 77.1 | -3.47% (inactive) | -4.1% (inactive) |
| COc1cc(C2c3c(n[nH]c3C)C(=O)N2c2ccc(C)cc2)ccc1O (stereo not given) | 113 | 73% (inactive) | 113% (inactive) | 88.9% (inactive) | 101% (inactive) | 3.7% (inactive) | 97 | 101 | -3.87% (inactive) | -2.3% (inactive) |
| O=S(=O)(c1ccc(S(=O)(=O)N(Cc2ccco2)Cc2ccccc2Cl)cc1)N1CCCC1 | 96 | 74.5% (inactive) | 96% (inactive) | 79% (inactive) | 76.6% (inactive) | 12.4% (inactive) | 64.2 | 76.6 | -5.54% (inactive) | 8.1% (inactive) |
| COc1cc(OC)cc(-c2nc3nc(C)c(CCC(=O)O)c(C)n3n2)c1 | 106 | 81.5% (inactive) | 106% (inactive) | 80.1% (inactive) | 91.5% (inactive) | 7.47% (inactive) | 84 | 91.5 | -4.08% (inactive) | 0.18% (inactive) |
| Cc1cc(Nc2ccccc2F)n2ncnc2n1 | 101 | 97.5% (inactive) | 101% (inactive) | 99% (inactive) | 97.1% (inactive) | 8.83% (inactive) | 88.3 | 97.1 | -0.67% (inactive) | 0.16% (inactive) |
| COc1cccc(-n2c(CNc3ccc(F)cc3)nnc2SCC(N)=O)c1 | 115 | 82.5% (inactive) | 115% (inactive) | 101% (inactive) | 90.4% (inactive) | 8.77% (inactive) | 81.6 | 90.4 | -4.67% (inactive) | 0.97% (inactive) |
| CCCCC(=O)Nc1c(O)c2ccccc2[nH]c1=O | 95.5 | 107% (inactive) | 95.5% (inactive) | 108% (inactive) | 98.3% (inactive) | -2.29% (inactive) | 101 | 98.3 | -6.93% (inactive) | -8.69% (inactive) |
| COc1ccc(CC(=O)OCn2nnc3ccccc3c2=O)cc1 | 101 | 86% (inactive) | 101% (inactive) | 90.5% (inactive) | 98% (inactive) | -3.25% (inactive) | 101 | 98 | -5.6% (inactive) | -5.56% (inactive) |
| Cc1ccc2[nH]c(=O)c(CN(CCCO)S(=O)(=O)c3c(C)ccc4nsnc34)cc2c1 | 91 | 92.5% (inactive) | 91% (inactive) | 95.1% (inactive) | 96.8% (inactive) | 4.04% (inactive) | 92.8 | 96.8 | -1.18% (inactive) | -4.44% (inactive) |
| O=C(Nc1ccc2c(c1)OCO2)C(c1ccccc1)N1CCC2(CC1)OCCO2 (stereo not given) | 96.5 | 101% (inactive) | 96.5% (inactive) | 82.6% (inactive) | 96.3% (inactive) | 7.72% (inactive) | 88.6 | 96.3 | -3.78% (inactive) | 14.9% (inactive) |
| O=C(COc1ccc(S(=O)(=O)N2CCCC2)cc1Cl)NC1CC1 | 126 | 108% (inactive) | 126% (inactive) | 112% (inactive) | 101% (inactive) | 7.76% (inactive) | 93.2 | 101 | -5.68% (inactive) | 3.67% (inactive) |

| SMILES | viability [1] [%] | Her2 level [2] | viability [3] | viability [4] | viability [5] | differential viability (reversal) ([6]; H69AR cells + 2 uM doxorubicin) | viability [6, 9] [%] | viability [6, 10] [%] | inhibition [7] | inhibition [8] |
| --- | --- | --- | --- | --- | --- | --- | --- | --- | --- | --- |
| Cc1cc(C)cc(NC(=O)c2nnn(Cc3cc(C)ccc3C)c2N)c1 | 111 | 92% (inactive) | 111% (inactive) | 71.3% (inactive) | 88.1% (inactive) | -2.83% (inactive) | 90.9 | 88.1 | -0.8% (inactive) | -1.33% (inactive) |
| CC(C)COc1ccc(C(=O)OCCN2CCOCC2)cc1 | 98.5 | 101% (inactive) | 98.5% (inactive) | 118% (inactive) | 98.2% (inactive) | 2.9% (inactive) | 95.3 | 98.2 | -2.86% (inactive) | -3.65% (inactive) |
| C#CC1(O)CC(C)N(C)C(C)C1 (stereo not given) | 105 | 85% (inactive) | 105% (inactive) | 85.3% (inactive) | 91.9% (inactive) | 13.6% (inactive) | 78.3 | 91.9 | -4.55% (inactive) | -4.6% (inactive) |
| CN(C)CC(=O)N1c2ccccc2CCc2ccc(NC(=O)c3ccc(N)cc3)cc21 | 103 | 102% (inactive) | 103% (inactive) | 82.1% (inactive) | 83.8% (inactive) | -4.88% (inactive) | 88.7 | 83.8 | -5.79% (inactive) | 4.26% (inactive) |
| Cc1cc(NC(=O)C23CCC(C)(C(=O)O2)C3(C)C)no1 (stereo not given) | 108 | 93% (inactive) | 108% (inactive) | 96.7% (inactive) | 97.5% (inactive) | 8.27% (inactive) | 89.2 | 97.5 | -0.78% (inactive) | 0.63% (inactive) |
| CC(C)(C)NC(=O)C(c1ccco1)N(C(=O)Cn1nnc(-c2ccc(F)cc2)n1)c1ccccc1 (stereo not given) | 89.5 | 80% (inactive) | 89.5% (inactive) | 101% (inactive) | 102% (inactive) | 3.25% (inactive) | 98.4 | 102 | -0.92% (inactive) | 0% (inactive) |
| FC(F)(F)C(F)(F)C(F)(F)c1nnc2ccc(N3CCOCC3)nn12 | 97.5 | 118% (inactive) | 97.5% (inactive) | 84.8% (inactive) | 83.7% (inactive) | -0.265% (inactive) | 83.9 | 83.7 | 4.21% (inactive) | 7.94% (inactive) |
| CCOC(=O)CC(NS(=O)(=O)c1ccc(NC(C)=O)cc1)c1ccc(OCC)cc1 (stereo not given) | 115 | 100% (inactive) | 115% (inactive) | 110% (inactive) | 90.9% (inactive) | -2.94% (inactive) | 93.9 | 90.9 | -7.63% (inactive) | -4.91% (inactive) |
| COc1ccc(S(=O)(=O)NCc2ccc(C(=O)O)cc2)cc1 | 102 | 99% (inactive) | 102% (inactive) | 107% (inactive) | 95.8% (inactive) | -10.6% (inactive) | 106 | 95.8 | -3.77% (inactive) | -3.33% (inactive) |
| Cc1ccc(-c2nnc(-c3ccc(Br)cc3)o2)o1 | 100 | 93.5% (inactive) | 100% (inactive) | 99.9% (inactive) | 86.1% (inactive) | 1.58% (inactive) | 84.5 | 86.1 | -5.87% (inactive) | -1.64% (inactive) |
| CCCCOc1ccccc1NC(=O)c1ccco1 | 87 | 93% (inactive) | 87% (inactive) | 76.6% (inactive) | 62.9% (inactive) | -14.4% (inactive) | 77.3 | 62.9 | -0.93% (inactive) | -0.16% (inactive) |
| CC1=C(C(=O)OC(C)C)C(C2CC=CCC2)NC(=O)N1 (stereo not given) | 95.5 | 113% (inactive) | 95.5% (inactive) | 98.5% (inactive) | 87.3% (inactive) | -1.42% (inactive) | 88.7 | 87.3 | 0.77% (inactive) | -10.7% (inactive) |
| Cc1cc(S(=O)(=O)n2cnc3ccccc32)c(C)cc1Cl | 86.5 | 120% (inactive) | 86.5% (inactive) | 99.1% (inactive) | 102% (inactive) | 9.41% (inactive) | 92.4 | 102 | -3.42% (inactive) | -3.97% (inactive) |
| Cc1cncn1CCc1nc2c3ccccc3nc(=S)n2[nH]1 | 110 | 88.5% (inactive) | 110% (inactive) | 89.2% (inactive) | 88.8% (inactive) | -4.09% (inactive) | 92.9 | 88.8 | -3.68% (inactive) | -4.13% (inactive) |
| COc1cccc2cc(C(=O)N3CCc4ccccc43)c(=O)oc12 | 92 | 74% (inactive) | 92% (inactive) | 95.2% (inactive) | 94.2% (inactive) | 4.2% (inactive) | 90 | 94.2 | -3.03% (inactive) | 0.63% (inactive) |
